# Calls of active or inactive are those of the source. No cut-off for these calls is given here.
# Tests used:
# Staphylococcus aureus [1] = experiment: Antimicrobial activity against Staphylococcus aureus CB809 harboring rpoB H481Y and parC S80F mutant genes by broth microdilution method
# Staphylococcus aureus [2] = experiment: Antimicrobial activity against Staphylococcus aureus CB812 harboring rpo B H481Y and gyrA S84L mutant genes by broth microdilution method; assay type: functional
# How it was run: (§1)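 CLSI broth microdilution MIC in cation-adjusted Mueller-Hinton (MHII) broth supplemented with 0.002% (vol/vol) polysorbate 80, included to limit compound loss to plastic surfaces.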
# Staphylococcus aureus [3] = experiment: Antimicrobial activity against Staphylococcus aureus CB815 harboring rpoB H481Y, gyrA […] and parC S80F mutant genes; assay type: functional
# Staphylococcus aureus [4] = experiment: Antimicrobial activity against rifampin-sensitive Staphylococcus aureus CB190 harboring rpoB D471G mutant gene by broth microdilution method; assay type: functional
# How it was run: as §1
# Staphylococcus aureus [5] = experiment: Antimicrobial activity against Staphylococcus aureus CB370 harboring rpoB H481Y mutant gene; assay type: functional
# Staphylococcus aureus [6] = experiment: Inhibition of RNA synthesis in quinolone-resistant Staphylococcus aureus CB814 harboring gyrA S84L and parC S80F mutant genes assessed as decrease in [5,6-3H]uridine incorporation at 0.032 ug/ml; assay type: functional, organism-based
# How it was run: (§2)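 Macromolecular synthesis time course in S. aureus, measuring incorporation of [methyl-3H]thymidine (DNA), [5,6-3H]uridine (RNA) or [2,3-3H]D-alanine (cell wall). At each time point, incorporation is expressed as percent of the DMSO-treated control culture. Incorporation at time zero is set to 100%.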
# Staphylococcus aureus [7] = experiment: Antimicrobial activity against Staphylococcus aureus CB1947 harboring rpoB H481Y, gyrA S84L, E697 deficient gyrA, parC G167V mutant genes selected after CBR-2092 exposure for 20 days; settings: CB1947, 480 h
# Staphylococcus aureus [8] = experiment: Antimicrobial activity against rifampin-sensitive Staphylococcus aureus CB190 harboring rpo BH481D mutant gene by broth microdilution method; assay type: functional
# How it was run: as §1
# Staphylococcus aureus [9] = experiment: Antimicrobial activity against Staphylococcus aureus CB190 by broth microdilution method; assay type: functional
# Staphylococcus aureus [10] = experiment: Antimicrobial activity against rifampin-sensitive Staphylococcus aureus CB190 by broth microdilution method; assay type: functional
# How it was run: as §1
# Staphylococcus aureus [11] = experiment: Antimicrobial activity against rifampin-sensitive Staphylococcus aureus CB190 harboring rpoB E473 mutant gene by broth microdilution method; assay type: functional
# How it was run: as §1
# Staphylococcus aureus [12] = experiment: Inhibition of protein synthesis in rifamycin-resistant Staphylococcus aureus CB370 harboring rpoB H481Y mutant gene assessed as L-[3,4,5-3H]leucine incorporation at 0.032 ug/ml; assay type: functional, organism-based
# How it was run: (§3)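 Time-course radiolabel incorporation in S. aureus cultures with test agent. Precursors: [methyl-3H]thymidine (DNA), [5,6-3H]uridine (RNA), L-[3,4,5-3H]leucine (protein), [2,3-3H]D-alanine (cell wall). At each time point, incorporation with agent is expressed relative to the DMSO-treated control culture as percent incorporation. Time-zero incorporation is set to 100%.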
# Staphylococcus aureus [13] = experiment: Antimicrobial activity against Staphylococcus aureus CB1887 harboring rpoB R484H, L520 deficient gyrA, […], R236 duplicated parC and parC H103Y mutant genes selected after ABT-719 exposure for 20 days; assay type: functional; settings: CB1887, 480 h
# Staphylococcus aureus [14] = experiment: Antimicrobial activity against Staphylococcus aureus CB1953 harboring rpoB H481Y, gyrA S84L, gyrA V598I, parC S80F, parC R570H mutant genes selected after CBR-2092 exposure for 7 days; assay type: functional; settings: CB1953, 168 h
# Staphylococcus aureus [15] = experiment: Antimicrobial activity against rifampin-sensitive Staphylococcus aureus CB190 harboring rpoB H481Y mutant gene by broth microdilution method; assay type: functional
# How it was run: as §1
# Staphylococcus aureus [16] = experiment: Antimicrobial activity against rifampin-sensitive Staphylococcus aureus CB190 harboring rpoB D471Y mutant gene by broth microdilution method; assay type: functional
# How it was run: as §1
# Staphylococcus aureus [17] = experiment: Antimicrobial activity against rifampin-sensitive Staphylococcus aureus CB190 harboring rpoB Q468L mutant gene by broth microdilution method; assay type: functional
# How it was run: as §1
# Staphylococcus aureus [18] = experiment: Antimicrobial activity against Staphylococcus aureus CB808 harboring quinolone-resistant parC S80F mutant gene by broth microdilution method; assay type: functional
# How it was run: as §1
# [19] = Inhibition of Staphylococcus aureus wild-type RNA polymerase RpoB
# How it was run: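 Recombinant S. aureus σA RNA polymerase holoenzyme in a single-round transcription assay using the pGL2B-T7A1-G-less template. The 272-nucleotide G-less RNA product was quantified by gel electrophoresis. IC50 is the concentration halving the product formed without test agent.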
# Staphylococcus aureus [20] = experiment: Inhibition of cell wall synthesis in Staphylococcus aureus CB190 assessed as decrease in [2,3-3H]D-alanine incorporation at 0.032 ug/ml; assay type: functional, organism-based
# Staphylococcus aureus [21] = experiment: Antimicrobial activity against Staphylococcus aureus CB1952 harboring rpoB S486L, gyrA […], gyrA E88Q, gyrA G532S, parC S80F, parC E84L mutant genes selected after CBR-2092 exposure for 21 days; assay type: functional; settings: CB1952, 504 h
# Staphylococcus aureus [22] = experiment: Inhibition of cell wall synthesis in rifamycin-resistant Staphylococcus aureus CB370 harboring rpoB H481Y mutant gene assessed as [2,3-3H]D-alanine incorporation at 0.032 ug/ml; assay type: functional, organism-based
# How it was run: as §2
# Staphylococcus aureus [23] = experiment: Inhibition of cell wall synthesis in quinolone-resistant Staphylococcus aureus CB814 harboring gyrA S84L and parC S80F mutant genes assessed as decrease in [2,3-3H]D-alanine incorporation at 0.032 ug/ml; assay type: functional, organism-based
# How it was run: as §2
# Staphylococcus aureus [24] = experiment: Inhibition of DNA synthesis in quinolone-resistant Staphylococcus aureus CB814 harboring gyrA S84L and parC S80F mutant genes assessed as decrease in [methyl-3H]thymidine incorporation at 0.032 ug/ml; assay type: functional, organism-based
# How it was run: as §2
# Staphylococcus aureus [25] = experiment: Antimicrobial activity against rifampin-sensitive Staphylococcus aureus CB190 harboring rpoB A477V mutant gene by broth microdilution method; assay type: functional
# How it was run: as §1
# [26] = Inhibition of Staphylococcus aureus RpoB H481Y mutant
# How it was run: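 Recombinant S. aureus σA RNA polymerase holoenzyme carrying RpoB H481Y. Single-round transcription of the pGL2B-T7A1-G-less template. The 272-nt G-less RNA product is quantified by gel electrophoresis. IC50 is the concentration that inhibits 50% of product formed without inhibitor.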
# Staphylococcus aureus [27] = experiment: Antimicrobial activity against Staphylococcus aureus CB814 harboring […] and parC S80F mutant genes; assay type: functional
# Staphylococcus aureus [28] = experiment: Antimicrobial activity against Staphylococcus aureus CB814 harboring fluoroquinolone-resistant gyrA S84L and parC S80F mutant genes by broth microdilution method; assay type: functional
# How it was run: as §1
# Staphylococcus aureus [29] = experiment: Antimicrobial activity against rifampin-sensitive Staphylococcus aureus CB190 harboring rpoB H472 mutant gene by broth microdilution method; assay type: functional
# How it was run: as §1
# Staphylococcus aureus [30] = experiment: Antimicrobial activity against rifampin-sensitive Staphylococcus aureus CB190 harboring rpoB N474K mutant gene by broth microdilution method; assay type: functional
# How it was run: as §1
# Staphylococcus aureus [31] = experiment: Antimicrobial activity against Staphylococcus aureus CB1954 harboring rpoB H481Y, gyrA S84L, K809 deficient gyrA, parC S80F, parC A523D mutant genes selected after CBR-2092 exposure for 7 days; assay type: functional; settings: CB1954, 168 h
# How it was run: as §1
# Staphylococcus aureus [32] = experiment: Inhibition of DNA synthesis in rifamycin-resistant Staphylococcus aureus CB370 harboring rpoB H481Y mutant gene assessed as [methyl-3H]thymidine incorporation at 0.032 ug/ml; assay type: functional, organism-based
# How it was run: as §2
# Staphylococcus aureus [33] = experiment: Inhibition of protein synthesis in Staphylococcus aureus CB190 assessed as decrease in L-[3,4,5-3H]leucine incorporation at 0.032 ug/ml; assay type: functional, organism-based
# Staphylococcus aureus [34] = experiment: Antimicrobial activity against Staphylococcus aureus CB811 harboring quinolone-resistant gyrA S84L mutant gene by broth microdilution method; assay type: functional
# How it was run: as §1
# Staphylococcus aureus [35] = experiment: Antimicrobial activity against rifampin-sensitive Staphylococcus aureus CB190 harboring rpoB Q468K mutant gene by broth microdilution method; assay type: functional
# How it was run: as §1
# Staphylococcus aureus [36] = experiment: Inhibition of protein synthesis in quinolone-resistant Staphylococcus aureus CB814 harboring gyrA S84L and parC S80F mutant genes assessed as decrease in L-[3,4,5-3H]leucine incorporation at 0.032 ug/ml; assay type: functional, organism-based
# How it was run: as §3
# Staphylococcus aureus [37] = experiment: Inhibition of RNA synthesis in rifamycin-resistant Staphylococcus aureus CB370 harboring rpoB H481Y mutant gene assessed as [5,6-3H]uridine incorporation at 0.032 ug/ml; assay type: functional, organism-based
# How it was run: as §2
# Staphylococcus aureus [38] = experiment: Inhibition of RNA synthesis in Staphylococcus aureus CB190 assessed as decrease in [5,6-3H]uridine incorporation at 0.032 ug/ml; assay type: functional, organism-based
# Staphylococcus aureus [39] = experiment: Inhibition of DNA synthesis in Staphylococcus aureus CB190 assessed as decrease in [methyl-3H]thymidine incorporation at 0.032 ug/ml; assay type: functional, organism-based
# Staphylococcus aureus [40] = experiment: Antimicrobial activity against Staphylococcus aureus CB1884; assay type: functional
# Staphylococcus aureus [41] = experiment: Antimicrobial activity against Staphylococcus aureus CB370 harboring rifampin-resistant rpoB H481Y mutant gene by broth microdilution method; assay type: functional
# How it was run: as §1
# Staphylococcus aureus [42] = experiment: Antimicrobial activity against Staphylococcus aureus CB815 harboring rpoB H481Y, gyrA S84L and parC S80F mutant genes by broth microdilution method
# Staphylococcus aureus [43] = experiment: Antimicrobial activity against rifampin-sensitive Staphylococcus aureus CB190 harboring rpoB H481N mutant gene by broth microdilution method; assay type: functional
# How it was run: as §1
compound,measurement,setting,value
CO[C@H]1/C=C/O[C@@]2(C)Oc3c(C)c(O)c4c(O)c(c(/C=N/N5CCN(C)CC5)c(O)c4c3C2=O)NC(=O)/C(C)=C\C=C\[C@H](C)[C@H](O)[C@@H](C)[C@@H](O)[C@@H](C)[C@H](OC(C)=O)[C@@H]1C [RIFAMPIN],MIC,Staphylococcus aureus [1],> 250 µg/mL
same,MIC,Staphylococcus aureus [2],> 250 µg/mL
same,MIC,Staphylococcus aureus [3],> 125 µg/mL
same,MIC,Staphylococcus aureus [4],0.25 µg/mL
same,MIC,Staphylococcus aureus [5],> 250 µg/mL
same,Activity,Staphylococcus aureus [6],Active
same,MIC,Staphylococcus aureus [7],> 250 µg/mL
same,MIC,Staphylococcus aureus [8],> 64 µg/mL
same,MIC,Staphylococcus aureus [9],0.008 µg/mL
same,MIC,Staphylococcus aureus [10],0.008 µg/mL
same,MIC,Staphylococcus aureus [11],8 µg/mL
same,Activity,Staphylococcus aureus [12],inactive
same,MIC,Staphylococcus aureus [13],> 250 µg/mL
same,MIC,Staphylococcus aureus [14],> 125 µg/mL
same,MIC,Staphylococcus aureus [15],> 64 µg/mL
same,MIC,Staphylococcus aureus [16],16 µg/mL
same,MIC,Staphylococcus aureus [17],> 64 µg/mL
same,MIC,Staphylococcus aureus [18],0.008 µg/mL
same,IC50,[19],0.015 µM
same,Activity,Staphylococcus aureus [20],Active
same,MIC,Staphylococcus aureus [21],> 250 µg/mL
same,Activity,Staphylococcus aureus [22],inactive
same,Activity,Staphylococcus aureus [23],Active
same,Activity,Staphylococcus aureus [24],Active
same,MIC,Staphylococcus aureus [25],1 µg/mL
same,IC50,[26],> 25 µM
same,MIC,Staphylococcus aureus [27],0.008 µg/mL
same,MIC,Staphylococcus aureus [28],0.008 µg/mL
same,MIC,Staphylococcus aureus [29],32 µg/mL
same,MIC,Staphylococcus aureus [30],2 µg/mL
same,MIC,Staphylococcus aureus [31],> 125 µg/mL
same,Activity,Staphylococcus aureus [32],inactive
same,Activity,Staphylococcus aureus [33],Active
same,MIC,Staphylococcus aureus [34],0.008 µg/mL
same,MIC,Staphylococcus aureus [35],> 64 µg/mL
same,Activity,Staphylococcus aureus [36],Active
same,Activity,Staphylococcus aureus [37],inactive
same,Activity,Staphylococcus aureus [38],Active
same,Activity,Staphylococcus aureus [39],Active
same,MIC,Staphylococcus aureus [40],> 250 µg/mL
same,MIC,Staphylococcus aureus [41],> 250 µg/mL
same,MIC,Staphylococcus aureus [42],> 250 µg/mL
same,MIC,Staphylococcus aureus [43],2 µg/mL

# From ChEMBL document CHEMBL1275434, “In vitro evaluation of CBR-2092, a novel rifamycin-quinolone hybrid antibiotic: studies of the mode of action in Staphylococcus aureus” (Antimicrob Agents Chemother, 2008)
